Measurements gathered from unrelated publications.
Lines come from different studies, so protocols differ.
Target: Calcium/calmodulin-dependent protein kinase type 1B (PNCK, Homo sapiens, UniProt Q6P2M8)

`Nc1ncc2c(n1)-c1c([nH]c3ccc(C#CC4CC4)cc13)CCCC2` gave a remaining binding of 79% (binding; competition with immobilised ligand; 1 µM).
`CC1CCCN1c1nccc(-c2cnn3ncccc23)n1` (stereo not shown) has a remaining binding of 82% (binding; 1 µM).
With `O=C(c1ccc(Nc2ncc(Cl)c(-c3ccc(Cl)s3)n2)cc1)N1CCC(N2CCCC2)CC1` the remaining binding was 56% (binding; competition with immobilised ligand; 1 µM).
The remaining binding of `c1cncc(-c2cccc(Nc3nccc(NC4CCCCC4)n3)c2)c1` is reported as 53% (binding; competition with immobilised ligand; 10 µM).
`CNC(=O)[C@@H]1CC[C@@H](n2c(-c3ccc4cnccc4c3)nc3ccc(C(=O)NCc4cccc(C(N)=O)c4)cc32)C1` gave a remaining binding of 85% (binding; competition with immobilised ligand; 1 µM).
`Cc1cnc(Nc2ccc(C(=O)N3CCC(N4CCCC4)CC3)cc2)nc1-c1cc2ccccc2s1` has a remaining binding of 36% (binding; competition with immobilised ligand; 1 µM).
For `Cc1cnn2ncc(-c3ccnc(N(C)C)n3)c2c1`, the remaining binding was 97% (binding; 1 µM).
With `CC(C)(O)c1cncc(-c2nc3ccc(F)cc3n2C2CC2)c1` the remaining binding was 100% (cell-free assay; competition with immobilised ligand; 1 µM).
`O=C(Nc1c[nH]nc1C(=O)NC1CCNCC1)c1cc(F)cc(F)c1` gave a remaining binding of 100% (binding; competition with immobilised ligand; 1 µM).
With `CC(=O)N1CCC(c2ccc(C(=O)NC(=N)N)cc2C(F)(F)F)CC1` the remaining binding was 100% (cell-free assay; competition with immobilised ligand; 1 µM).
`CN(c1nccc(-c2cnn3ncccc23)n1)C1CC1` gave a remaining binding of 98% (binding; 1 µM).
For `COc1cnc(Nc2cccc(S(N)(=O)=O)c2)nc1N1CCN(c2ccccc2)CC1`, the remaining binding was 92% (binding; competition with immobilised ligand; 1 µM).
`CC1=C(C#N)[C@@H](c2ccc3[nH]nc(C)c3c2)C(C#N)=C(c2ccc(Cl)cc2)N1` gave a remaining binding of 98.5% (cell-free assay; competition with immobilised ligand; 1 µM).
For `N[C@H]1CCN(c2nccc(-c3cnn4ncccc34)n2)C1`, the remaining binding was 84% (binding; 1 µM).
`COc1ncc2cc3ccccc3nc2c1C#N` has a remaining binding of 95% (cell-free assay; competition with immobilised ligand; 5 µM).
The remaining binding of `CC(=O)c1c(NS(C)(=O)=O)c2cc(-c3ccc(Cl)cc3)c(-c3ccc(Cl)cc3Cl)nc2n(C)c1=O` is reported as 100% (cell-free assay; competition with immobilised ligand; 1 µM).
With `O=C(NCCCN1CCOCC1)c1ccc(Nc2ncc(Cl)c(-c3ccc(Cl)s3)n2)cc1` the remaining binding was 82% (binding; competition with immobilised ligand; 1 µM).
`CN(C)c1nccc(-c2cnn3ncccc23)n1` gave a remaining binding of 29% (binding; 1 µM).
`COc1cc(-c2cn(C3CCc4ccccc4N(CC(F)(F)F)C3=O)nn2)ccc1-n1ccc(C)n1` (stereo not shown) has a remaining binding of 100% (cell-free assay; competition with immobilised ligand; 1 µM).
